From PMC6028879 (Clinical Pharmacokinetics, 2018)

Legend:
[1] = ulipristal acetate with ketoconazole; cited from earlier work
Drug-drug interaction = type: in vivo, human; settings: ITZ 200 mg oral solution once daily; during the blood sampling period for VPR
How it was run: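 This was a fixed-sequence, open-label study. In period 1, the test compound was given as a single oral 4 mg tablet, fasted, with water. After a washout of ≥ 4 weeks, itraconazole 200 mg oral solution was given once daily for 14 days. On day 4 the test compound was dosed 1 h after itraconazole. Plasma was sampled to 11 or 13 days and measured by validated LC–MS/MS. Non-compartmental analysis was used. Log-transformed AUC0–11d and Cmax were analysed by ANOVA with treatment and subject effects, giving ratio estimates, 90% CI and 95% PI.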

Row | SMILES | increase in exposure with ketoconazole [1] | geometric mean ITZ trough concentrations (Drug-drug interaction)
1 | CC(=O)O[C@]1(C(C)=O)CC[C@H]2[C@@H]3CCC4=CC(=O)CCC4=C3[C@@H](c3ccc(N(C)C)cc3)C[C@@]21C [ulipristal acetate] | 5.8 fold | –
2 | CCC(C)n1ncn(-c2ccc(N3CCN(c4ccc(OCC5COC(Cn6cncn6)(c6ccc(Cl)cc6Cl)O5)cc4)CC3)cc2)c1=O (centres unmarked) [ITZ, Itraconazole] | – | above 530 µg/L
